Assay results of several laboratories.
Each line is one published result; the experiments were not run side by side.
Target: Casein kinase II subunit alpha (CSNK2A1, Homo sapiens, UniProt P68400)

The inhibition of `COc1cc2ncnc(Nc3ccc(Oc4ccccc4)c(C)c3C)c2cc1OC` is reported as 5% (enzyme activity; inhibitor; 1 µM).
`C#Cc1cccc(Nc2ncnc3cc(OCCOC)c(OCCOC)cc23)c1` gave a remaining signal of 78.9% (cell-free assay; 0.5 µM).
The ΔTm of `Cn1c2c(c3ccc(Cl)c(Cl)c31)C(C#N)C1(CCCCC1)NC2=O` (racemic) is reported as 0.7 °C (thermal stability; DSF; 10 µM).
`CCCOc1ccc(OC)c(F)c1C(=O)c1ccc(C(=O)N[C@@H]2CNC[C@H]2NC(=O)c2ccc3[nH]ncc3c2)cc1` has a remaining activity of 108% (enzyme activity; inhibitor; 10 µM).
The activity vs control of `COc1cc(/C=C/C(=O)CC(=O)/C=C/c2ccc(O)c(OC)c2)ccc1O` is reported as 106% (enzyme activity; inhibitor; 1 µM).
`Nc1ncnc2occ(-c3ccc(NC(=O)Nc4cc(C(F)(F)F)ccc4F)cc3)c12` gave a remaining activity of 63% (enzyme activity; inhibitor; 20 µM).
`CCCS(=O)(=O)Nc1ccc(F)c(C(=O)c2c[nH]c3ncc(-c4ccc(Cl)cc4)cc23)c1F` has an inhibition of less than 10% (enzyme activity; inhibitor; 1 µM).
`CNC(=O)c1cc(Oc2ccc(NC(=O)Nc3ccc(Cl)c(C(F)(F)F)c3)cc2)ccn1` gave a remaining signal of 108% (cell-free assay; 0.5 µM).
`CN1CCC2(CC1)NC(=O)c1c(c3ccc(Cl)c(Cl)c3n1C)C2C#N` (racemic) gave a ΔTm of 2.5 °C (thermal stability; DSF; 10 µM).
`Cc1ccc(Nc2nccc(N(C)c3ccc4c(C)n(C)nc4c3)n2)cc1S(N)(=O)=O` has an inhibition of -9% (enzyme activity; inhibitor; 0.3 µM).
The remaining activity of `FC(F)c1nc2ccccc2n1-c1nc(N2CCOCC2)nc(N2CCOCC2)n1` is reported as 54% (enzyme activity; inhibitor; 10 µM).
`CCN(CC)CCNC(=O)c1c(C)[nH]c(/C=C2\C(=O)Nc3ccc(F)cc32)c1C` gave an inhibition of 22% (enzyme activity; inhibitor; 10 µM).
`FC(F)(F)c1ccc2c(c1)nc(-c1cccnc1)n2C1CC1` has a remaining binding of 100% (cell-free assay; competition with immobilised ligand; 1 µM).
`O=C(Nc1cnn(-c2csc(C(=O)NC3COC3)c2)c1)Nc1c(F)cccc1Cl` gave a remaining activity of 90.5% (enzyme activity; inhibitor; 5 µM).
The remaining binding of `O=C(Nc1ccc(Oc2ccc(F)cc2)cc1)N1CCc2ncccc2[C@H]1c1ccc(F)cc1` is reported as 99% (cell-free assay; competition with immobilised ligand; 1 µM).
For `Nc1nc(Nc2ccccc2)sc1C(=O)c1c(F)cccc1F`, the remaining activity was 111% (enzyme activity; inhibitor; 10 µM).
With `Cc1cc(NC(=O)c2cccc3cc(-c4cccc5[nH]nc(N)c45)ccc23)ccc1F` the activity vs control was 109% (enzyme activity; inhibitor; 0.1 µM).
`Cn1c2c(Cl)c(Cl)ccc2c2cc(N)[nH]c(=O)c21` has a ΔTm of 2.8 °C (thermal stability; DSF; 10 µM).
With `COc1cc(Nc2cnc(C#N)c(O[C@H](C)CN(C)C)n2)ncc1-c1cnn(C)c1` the remaining activity was 87% (enzyme activity; inhibitor; radiometric; 10 µM).
With `CN(C)C(=O)Cn1cc(-c2nc([C@@](C)(c3ccc(-c4cnc(N)nc4)cc3)C3CC3)no2)cn1` the remaining binding was 88% (cell-free assay; competition with immobilised ligand; 1 µM).
`CC(C)(C)c1nc2c(s1)c1nc(N)ncc1c1ccc(NS(=O)(=O)c3c(F)cccc3F)c(F)c12` has a remaining activity of 88% (enzyme activity; inhibitor; radiometric; 1 µM).
`CN([C@@H]1CCc2c(CC(=O)O)c3ccccc3n2C1)S(=O)(=O)c1ccc(F)cc1` gave a remaining binding of 82% (cell-free assay; competition with immobilised ligand; 1 µM).
`Cn1c2c(c3ccc(Cl)c(Cl)c31)C(C#N)C(C)(C)NC2=O` (stereo not shown) gave a ΔTm of 2.6 °C (thermal stability; DSF; 10 µM).
With `Cn1cc(Cl)c2c(Oc3c(F)cc(Nc4cc(Cl)nc(N)n4)cc3F)ccnc21` the remaining binding was 98% (cell-free assay; competition with immobilised ligand; 0.1 µM).
For `C[S+]([O-])c1ccc(-c2nc(-c3ccncc3)c(-c3ccc(F)cc3)[nH]2)cc1` (stereo not shown), the remaining signal was 86.2% (cell-free assay; 0.5 µM).
For `Nc1cnc(N2CCc3cc(S(=O)(=O)Nc4c(F)cc(Cl)cc4F)cc(N4CCCC4=O)c32)nc1`, the remaining binding was 100% (cell-free assay; competition with immobilised ligand; 1 µM).
For `CN(c1ncccc1CNc1nc(Nc2ccc3c(c2)CC(=O)N3)ncc1C(F)(F)F)S(C)(=O)=O`, the inhibition was 50.7% (enzyme activity; inhibitor; 1 µM).
With `CN([C@@H]1CCc2c(CC(=O)O)c3cc(S(C)(=O)=O)ccc3n2C1)S(=O)(=O)c1ccc(F)cc1` the remaining binding was 91% (cell-free assay; competition with immobilised ligand; 1 µM).
`Nc1nc(NC2CCCCC2)sc1C(=O)c1ccccc1` gave a remaining activity of 114% (enzyme activity; inhibitor; 10 µM).
`C[C@H](NC(=O)c1cnc2n1[C@](C)(Cc1ccc(C#N)cc1)C(=O)N2c1cc(Cl)c(F)c(Cl)c1)C(=O)NC1(c2ccccn2)CC1` gave a remaining binding of 81% (cell-free assay; competition with immobilised ligand; 1 µM).
The remaining activity of `Cc1ccc(C(=O)Nc2ccc(CN3CCN(C)CC3)c(C(F)(F)F)c2)cc1C#Cc1cnc2cccnn12` is reported as 98% (enzyme activity; inhibitor; 23.5 nM).
